Data taken from ChEMBL document CHEMBL5143543, “Synthesis and evaluation of enantiomers of hydroxychloroquine against SARS-CoV-2 in vitro” (Bioorg Med Chem, 2022).
Active and inactive are the calls of the source. The rule behind the calls is not given here.

Tests used:
SARS-CoV-2 [1] = assay: Antiviral activity against SARS-CoV-2 infected in Vero E6 cells assessed as virus-induced cytopathic effect at 5 uM measured after 48 hrs by CCK-8 assay; assay type: functional, organism-based; conditions: Severe acute respiratory syndrome coronavirus 2
SARS-CoV-2 [2] = assay: Antiviral activity against SARS-CoV-2 infected in Vero E6 cells assessed as virus-induced cytopathic effect at 40 uM measured after 48 hrs by CCK-8 assay; assay type: functional, organism-based; conditions: Severe acute respiratory syndrome coronavirus 2
[3] = Toxicity in mouse assessed as death at 230 mg/kg, po measured after 7 days; assay type: organism-based; conditions: in vivo, 168 h, time 7 day
Outline: (§1)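 Male and female mice (25 g; n = 8 per group; vehicle-control and test groups) were fasted overnight. Compounds were given as sulfate salts in physiological saline, intragastrically at 230 mg/kg twice a day; controls received saline. Survival was followed by day post dosing, in a double-dose acute toxicity assay.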

SARS-CoV-2 [4] = assay: Antiviral activity against SARS-CoV-2 infected in Vero E6 cells assessed as viral RNA level measured after 48 hrs by RT-PCR analysis; assay type: functional, organism-based; conditions: Severe acute respiratory syndrome coronavirus 2, Vero C1008, 48 h
[5] = Toxicity in mouse assessed as death at 230 mg/kg, po measured after 12 days; assay type: organism-based; conditions: in vivo, 288 h, time 12 day; outline: as §1
[6] = Toxicity in mouse assessed as death at 230 mg/kg, po measured after 9 days; assay type: organism-based; conditions: in vivo, 216 h, time 9 day; outline: as §1

CCC(CC)COC(=O)[C@H](C)N[P@](=O)(OC[C@H]1O[C@@](C#N)(c2ccc3c(N)ncnn23)[C@H](O)[C@@H]1O)Oc1ccccc1
Activity (SARS-CoV-2 [1]): Active

CCN(CCO)CCCC(C)Nc1ccnc2cc(Cl)ccc12.O=S(=O)(O)O (racemic) [HYDROXYCHLOROQUINE SULFATE]
Activity (SARS-CoV-2 [2]): Active | Activity [3]: Toxic | EC50 (SARS-CoV-2 [4]): 5.09 µM

CCN(CCO)CCC[C@H](C)Nc1ccnc2cc(Cl)ccc12.O=S(=O)(O)O
Activity (SARS-CoV-2 [2]): Active | EC50 (SARS-CoV-2 [4]): 3.05 µM | Activity [5]: Non-Toxic

CCN(CCO)CCC[C@@H](C)Nc1ccnc2cc(Cl)ccc12.O=S(=O)(O)O
Activity (SARS-CoV-2 [2]): Active | Activity [6]: Toxic | EC50 (SARS-CoV-2 [4]): 5.38 µM
